In one assay the target is GST-TopBP1 BRCT5 (Homo sapiens, UniProt Q92547). Description: Fluorescence polarization. The assay is classed as binding. Summed up:
(§1)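 Human TopBP1 GST fusions of BRCT4/5 (549–746) or BRCT5 (641–746), wild type or point mutants, were expressed in E. coli BL21-Gold and glutathione-affinity purified. Plates sat 15 min at room temperature, then FP was read at ex 485/em 538 nm. Kd was curve-fitted and averaged over ≥3 independent titrations.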
On the technique in general: Polarisation of emitted light reports the rotation of a fluorescent probe.

A further assay has as its target GST-TopBP1 BRCT4/5 (Homo sapiens, UniProt Q92547). Description: Fluorescence polarization. The assay is classed as binding. Summed up: as §1
Assay [1] concerns the target GST-BRCT5 R681E/K682E (TopBP1) (Homo sapiens, UniProt Q92547, K682E/R681E). The experiment in a line: Fluorescence polarization. The assay is classed as binding. The method, boiled down:
as §1

Another assay concerns the target GST-BRCT5 K704A (TopBP1) (Homo sapiens, UniProt Q92547, K704A). Description: Fluorescence polarization. The assay is classed as binding. Summed up: as §1
The target in assay [2] is T1, FITC-labeled MDC1 consensus SDT di-phospho-peptide FITC-GFIDpSDpTDVEEE-NH2.
T1 peptide: {FITC}-GFID[pS]D[pT]DVEEE-NH2
Description: fluorescence polarisation.

The target in assay [3] is T2, FITC-labeled MDC1 consensus SDT di-phospho-peptide FITC-GFIDpSDpTDVEEE-NH2.
T2 chain: GFIDSDTDVEEE
The experiment in a line: fluorescence polarisation.

Assay [4] addresses T3, FITC-labeled MDC1 SDT di-phospho-peptide with +2 Val to Asp, FITC-GFIDpSDpTDDEEE-NH2.
T3 chain: GFIDSDTDDEEE
Description: fluorescence polarisation.

The target in assay [5] is T4, FITC-labeled pThr MDC1 consensus SDT peptide FITC-GFIDSDpTDVEEE-NH2.
T4 chain: GFIDSDTDVEEE
The experiment in a line: fluorescence polarisation.

For assay [6], the target named is T5, FITC-labeled pSer MDC1 consensus SDT peptide FITC-GFIDpSDTDVEEE-NH2.
T5 chain: GFIDSDTDVEEE
Description: fluorescence polarisation.

The target in assay [7] is T6, FITC-labeled non-phosphorylated MDC1 consensus SDT peptide FITC-…-NH2.
T6 chain: GFIDSDTDVEEE
The experiment in a line: fluorescence polarisation.

Where two headings read alike, the source gives them in different places. Square brackets hold non-standard residues; d marks the D form. Peptide text beside a SMILES is read from it. * marks the point of attachment. FITC = O=C1OC2(c3ccc(O)cc3Oc3cc(O)ccc32)c2ccc(NC(=S)*)cc21; pT = C[C@@H](OP(=O)(O)O)[C@H](N)C(=O)O; pS = N[C@@H](COP(=O)(O)O)C(=O)O

Chain of GST-BRCT5 R681E/K682E (TopBP1) (Q92547 641-746 R681E/K682E): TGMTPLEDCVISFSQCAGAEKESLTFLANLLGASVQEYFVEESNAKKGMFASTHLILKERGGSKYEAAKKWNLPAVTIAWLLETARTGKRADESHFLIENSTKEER
Chain of GST-BRCT5 K704A (TopBP1) (Q92547 641-746 K704A): as the sequence (Q92547 641-746 R681E/K682E) above, with E41R, E42K, K64A counted along it

A word on the Kd: it is the equilibrium constant for the complex coming apart. In turn, `CC[C@H](C)[C@H](NC(=O)[C@H](Cc1ccccc1)NC(=O)CNC(=S)Nc1ccc2c(c1)C(=O)OC21c2ccc(O)cc2Oc2cc(O)ccc21)C(=O)N[C@@H](CC(=O)O)C(=O)N[C@@H](CO)C(=O)N[C@@H](CC(=O)O)C(=O)N[C@H](C(=O)N[C@@H](CC(=O)O)C(=O)N[C@H](C(=O)N[C@@H](CCC(=O)O)C(=O)N[C@@H](CCC(=O)O)C(=O)N[C@@H](CCC(=O)O)C(N)=O)C(C)C)[C@@H](C)O` [FITC-GFIDSDTDVEEE-NH2] ({FITC}-GFIDSDTDVEEE-NH2) gave an equilibrium dissociation constant (Kd) on GST-TopBP1 BRCT5 of 310 ± 70 µM.

As to `CC[C@H](C)[C@H](NC(=O)[C@H](Cc1ccccc1)NC(=O)CNC(=S)Nc1ccc2c(c1)C(=O)OC21c2ccc(O)cc2Oc2cc(O)ccc21)C(=O)N[C@@H](CC(=O)O)C(=O)N[C@@H](CO)C(=O)N[C@@H](CC(=O)O)C(=O)N[C@H](C(=O)N[C@@H](CC(=O)O)C(=O)N[C@H](C(=O)N[C@@H](CCC(=O)O)C(=O)N[C@@H](CCC(=O)O)C(=O)N[C@@H](CCC(=O)O)C(N)=O)C(C)C)[C@@H](C)OP(=O)(O)O` [FITC-GFIDSDpTDVEEE-NH2] ({FITC}-GFIDSD[pT]DVEEE-NH2), the dissociation constant Kd on GST-TopBP1 BRCT5 was 98 ± 9 µM.

Regarding `CC[C@H](C)[C@H](NC(=O)[C@H](Cc1ccccc1)NC(=O)CNC(=S)Nc1ccc2c(c1)C(=O)OC21c2ccc(O)cc2Oc2cc(O)ccc21)C(=O)N[C@@H](CC(=O)O)C(=O)N[C@@H](COP(=O)(O)O)C(=O)N[C@@H](CC(=O)O)C(=O)N[C@H](C(=O)N[C@@H](CC(=O)O)C(=O)N[C@H](C(=O)N[C@@H](CCC(=O)O)C(=O)N[C@@H](CCC(=O)O)C(=O)N[C@@H](CCC(=O)O)C(N)=O)C(C)C)[C@@H](C)O` [FITC-GFIDpSDTDVEEE-NH2] ({FITC}-GFID[pS]DTDVEEE-NH2), binding at GST-TopBP1 BRCT5 was put at a Kd of 105 ± 9 µM.

At GST-TopBP1 BRCT5, `CC[C@H](C)[C@H](NC(=O)[C@H](Cc1ccccc1)NC(=O)CNC(=S)Nc1ccc2c(c1)C(=O)OC21c2ccc(O)cc2Oc2cc(O)ccc21)C(=O)N[C@@H](CC(=O)O)C(=O)N[C@@H](COP(=O)(O)O)C(=O)N[C@@H](CC(=O)O)C(=O)N[C@H](C(=O)N[C@@H](CC(=O)O)C(=O)N[C@@H](CC(=O)O)C(=O)N[C@@H](CCC(=O)O)C(=O)N[C@@H](CCC(=O)O)C(=O)N[C@@H](CCC(=O)O)C(N)=O)[C@@H](C)OP(=O)(O)O` [FITC-GFIDpSDpTDDEEE-NH2] ({FITC}-GFID[pS]D[pT]DDEEE-NH2) had a dissociation constant (Kd) of 24 ± 3 µM.

As to `CC[C@H](C)[C@H](NC(=O)[C@H](Cc1ccccc1)NC(=O)CNC(=S)Nc1ccc2c(c1)C(=O)OC21c2ccc(O)cc2Oc2cc(O)ccc21)C(=O)N[C@@H](CC(=O)O)C(=O)N[C@@H](COP(=O)(O)O)C(=O)N[C@@H](CC(=O)O)C(=O)N[C@H](C(=O)N[C@@H](CC(=O)O)C(=O)N[C@H](C(=O)N[C@@H](CCC(=O)O)C(=O)N[C@@H](CCC(=O)O)C(=O)N[C@@H](CCC(=O)O)C(N)=O)C(C)C)[C@@H](C)OP(=O)(O)O` [FITC-GFIDpSDpTDVEEE-NH2] ({FITC}-GFID[pS]D[pT]DVEEE-NH2), the dissociation constant Kd on GST-TopBP1 BRCT5 was 28 ± 4 µM; at GST-TopBP1 BRCT4/5 it was 27 ± 4 µM; in assay [1], 280 ± 60 µM; on GST-BRCT5 K704A (TopBP1), 210 ± 50 µM.

B1: GST-TopBP1 BRCT4/5 (549-746) (domain or fragment)
chain: EEGLFSQKSFLVLGFSNENESNIANIIKENAGKIMSLLSRTVADYAVVPLLGCEVEATVGEVVTNTWLVTCIDYQTLFDPKSNPLFTPVPVMTGMTPLEDCVISFSQCAGAEKESLTFLANLLGASVQEYFVRKSNAKKGMFASTHLILKERGGSKYEAAKKWNLPAVTIAWLLETARTGKRADESHFLIENSTKEER
In turn, B1 had a dissociation constant Kd in assay [2] of 27 ± 4 µM.

B2: GST-TopBP1 BRCT5 (641-746), Q92547 641-746 (domain or fragment)
chain: TGMTPLEDCVISFSQCAGAEKESLTFLANLLGASVQEYFVRKSNAKKGMFASTHLILKERGGSKYEAAKKWNLPAVTIAWLLETARTGKRADESHFLIENSTKEER
modifications: not checked
As for B2, the Kd in [3] turned out to be 28 µM; in assay [4], 24 µM; in assay [5], 98 µM; in assay [6], 105 µM; in [7] it was 310 µM.

These data come from PMC3760280 (Structure (London, England : 1993), 2013).
